Reference: ChEMBL document CHEMBL2396553, “C3'-endo-puckered pyrrolidine containing PNA has favorable geometry for RNA binding: novel ethano locked PNA (ethano-PNA)” (Bioorg Med Chem, 2013)
Calls of active or inactive are those of the source. The rule behind the calls is not given here.

What was measured:
Nucleic Acid [1] = test: Binding affinity to 5'-UGGAGUGAGACAAUGGUG mismatch RNA (unknown origin) assessed as melting temperature at 10 mM by UV-thermal denaturation assay; assay type: nucleic-acid assay; conditions: 10 mM NaCl
Method in brief: (§1)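 Each strand 1 µM (concentrations from nucleobase molar extinction coefficients) in 10 mM sodium phosphate pH 7.0 with 10 or 100 mM NaCl. Annealed 90 °C for 5 min, slow-cooled to room temperature then 0 °C. Absorbance at 260 nm followed from 10 to 85 °C at 0.5 °C/min. Tm taken from first-derivative curves. At least three runs, accurate within 0.3 °C.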

Nucleic Acid [2] = test: Binding affinity to 5'-UGGAGUGUGACAAUGGUG RNA (unknown origin) assessed as melting temperature at 10 mM by UV-thermal denaturation assay; assay type: nucleic-acid assay; conditions: 10 mM NaCl; method in brief: as §1
Nucleic Acid [3] = test: Binding affinity to 5'-UGGAGUGAGACAAUGGUG mismatch RNA (unknown origin) assessed as melting temperature at 100 mM by UV-thermal denaturation assay; assay type: nucleic-acid assay; conditions: 100 mM NaCl; method in brief: as §1
[4] = Binding affinity to 5'-TGGAGTGTGACAATGGTG cDNA (unknown origin) at 1 uM by circular dichroism analysis
Method in brief: (§2)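 CD spectra of 1 µM complexes in 10 mM sodium phosphate pH 7.0 with 10 mM NaCl, annealed 90 °C for 5 min and slow-cooled to room temperature. Recorded at room temperature from 320 to 210 nm at 100 nm/min in a 1 cm path cuvette. At least 8 scans averaged.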

[5] = Binding affinity to 5'-UGGAGUGUGACAAUGGUG RNA (unknown origin) at 1 uM by circular dichroism analysis; method in brief: as §2
Nucleic Acid [6] = test: Binding affinity to 5'-TGGAGTGTGACAATGGTG cDNA (unknown origin) assessed as melting temperature at 100 mM by UV-thermal denaturation assay; assay type: nucleic-acid assay; conditions: 100 mM NaCl; method in brief: as §1
Nucleic Acid [7] = test: Binding affinity to 5'-UGGAGUGUGACAAUGGUG RNA (unknown origin) assessed as melting temperature at 100 mM by UV-thermal denaturation assay; assay type: nucleic-acid assay; conditions: 100 mM NaCl; method in brief: as §1
Nucleic Acid [8] = test: Binding affinity to 5'-TGGAGTGTGACAATGGTG cDNA (unknown origin) assessed as melting temperature at 10 mM by UV-thermal denaturation assay; assay type: nucleic-acid assay; conditions: 10 mM NaCl; method in brief: as §1

Structure (SMILES) | Tm (Nucleic Acid [1]) [°C] | Tm (Nucleic Acid [2]) [°C] | Tm (Nucleic Acid [3]) [°C] | Activity [4] | Activity [5] | Tm (Nucleic Acid [6]) [°C] | Tm (Nucleic Acid [7]) [°C] | Tm (Nucleic Acid [8]) [°C]
Cc1cn(CC(=O)N(CCNC(=O)CN(CCNC(=O)CN(CCNC(=O)CN(C(=O)Cn2cc(C)c(=O)[nH]c2=O)[C@H]2C[C@@H](CN)N(C(=O)CN(CCNC(=O)CN(CCN)C(=O)Cn3ccc(N)nc3=O)C(=O)Cn3cnc4c(N)ncnc43)C2)C(=O)Cn2cc(C)c(=O)[nH]c2=O)C(=O)Cn2cnc3c(=O)[nH]c(N)nc32)CC(=O)NCCN(CC(=O)NCCN(CC(=O)NCCN(CC(=O)NCCN(CC(=O)NCCN(CC(=O)NCCN(CC(=O)N[C@@H](CCCCN)C(N)=O)C(=O)Cn2cc(C)c(=O)[nH]c2=O)C(=O)Cn2ccc(N)nc2=O)C(=O)Cn2cnc3c(N)ncnc32)C(=O)Cn2ccc(N)nc2=O)C(=O)Cn2cnc3c(N)ncnc32)C(=O)Cn2ccc(N)nc2=O)c(=O)[nH]c1=O | 51.8 | 66.3 | 45.7 | Active | Active | 53.8 | 60.1 | 57.1
Cc1cn(CC(=O)N(CCNC(=O)CN(CCNC(=O)CN(CCN)C(=O)Cn2ccc(N)nc2=O)C(=O)Cn2cnc3c(N)ncnc32)CC(=O)NCCN(CC(=O)NCCN(CC(=O)N2C[C@@H](N(CC(=O)NCCN(CC(=O)NCCN(CC(=O)NCCN(CC(=O)NCCN(CC(=O)NCCN(CC(=O)NCCN(CC(=O)N[C@@H](CCCCN)C(N)=O)C(=O)Cn3cc(C)c(=O)[nH]c3=O)C(=O)Cn3ccc(N)nc3=O)C(=O)Cn3cnc4c(N)ncnc43)C(=O)Cn3ccc(N)nc3=O)C(=O)Cn3cnc4c(N)ncnc43)C(=O)Cn3ccc(N)nc3=O)C(=O)Cn3cc(C)c(=O)[nH]c3=O)C[C@H]2CN)C(=O)Cn2cnc3c(=O)[nH]c(N)nc32)C(=O)Cn2cc(C)c(=O)[nH]c2=O)c(=O)[nH]c1=O | 46.7 | 60.4 | 44.7 | Active | Active | 46.6 | 57.2 | 51.8
Cc1cn(CC(=O)N(CCNC(=O)CN(CCNC(=O)CN(CCN)C(=O)Cn2ccc(N)nc2=O)C(=O)Cn2cnc3c(N)ncnc32)CC(=O)NCCN(CC(=O)NCCN(CC(=O)N2CC[C@H](N(CC(=O)NCCN(CC(=O)NCCN(CC(=O)NCCN(CC(=O)NCCN(CC(=O)NCCN(CC(=O)NCCN(CC(=O)N[C@@H](CCCCN)C(N)=O)C(=O)Cn3cc(C)c(=O)[nH]c3=O)C(=O)Cn3ccc(N)nc3=O)C(=O)Cn3cnc4c(N)ncnc43)C(=O)Cn3ccc(N)nc3=O)C(=O)Cn3cnc4c(N)ncnc43)C(=O)Cn3ccc(N)nc3=O)C(=O)Cn3cc(C)c(=O)[nH]c3=O)C2)C(=O)Cn2cnc3c(=O)[nH]c(N)nc32)C(=O)Cn2cc(C)c(=O)[nH]c2=O)c(=O)[nH]c1=O | 45.4 | 59.4 | 42.2 | Active | Active | 46.2 | 52.3 | 49.7
Cc1cn(CC(=O)N(CCNC(=O)CN(CCNC(=O)CN(CCNC(=O)CN(C(=O)Cn2cc(C)c(=O)[nH]c2=O)[C@H]2CCN(C(=O)CN(CCNC(=O)CN(CCN)C(=O)Cn3ccc(N)nc3=O)C(=O)Cn3cnc4c(N)ncnc43)C2)C(=O)Cn2cc(C)c(=O)[nH]c2=O)C(=O)Cn2cnc3c(=O)[nH]c(N)nc32)CC(=O)NCCN(CC(=O)NCCN(CC(=O)NCCN(CC(=O)NCCN(CC(=O)NCCN(CC(=O)NCCN(CC(=O)N[C@@H](CCCCN)C(N)=O)C(=O)Cn2cc(C)c(=O)[nH]c2=O)C(=O)Cn2ccc(N)nc2=O)C(=O)Cn2cnc3c(N)ncnc32)C(=O)Cn2ccc(N)nc2=O)C(=O)Cn2cnc3c(N)ncnc32)C(=O)Cn2ccc(N)nc2=O)c(=O)[nH]c1=O | 50.8 | 65.5 | 43.3 | Active | Active | 50 | 59.9 | 55.8
Cc1cn(CC(=O)N(CCNC(=O)CN(CCNC(=O)CN(CCN)C(=O)Cn2ccc(N)nc2=O)C(=O)Cn2cnc3c(N)ncnc32)CC(=O)NCCN(CC(=O)NCCN(CC(=O)N2C[C@@H](N(CC(=O)NCCN(CC(=O)NCCN(CC(=O)NCCN(CC(=O)NCCN(CC(=O)NCCN(CC(=O)NCCN(CC(=O)N[C@@H](CCCCN)C(N)=O)C(=O)Cn3cc(C)c(=O)[nH]c3=O)C(=O)Cn3ccc(N)nc3=O)C(=O)Cn3cnc4c(N)ncnc43)C(=O)Cn3ccc(N)nc3=O)C(=O)Cn3cnc4c(N)ncnc43)C(=O)Cn3ccc(N)nc3=O)C(=O)Cn3cc(C)c(=O)[nH]c3=O)C[C@H]2CNC(=N)N)C(=O)Cn2cnc3c(=O)[nH]c(N)nc32)C(=O)Cn2cc(C)c(=O)[nH]c2=O)c(=O)[nH]c1=O | 47.1 | 62.7 | 46.3 | Active | Active | 48.8 | 59.4 | 53.7
Cc1cn(CC(=O)N(CCNC(=O)CN(CCNC(=O)CN(CCNC(=O)CN(CCNC(=O)CN(CCNC(=O)CN(CCN)C(=O)Cn2ccc(N)nc2=O)C(=O)Cn2cnc3c(N)ncnc32)C(=O)Cn2cc(C)c(=O)[nH]c2=O)C(=O)Cn2cc(C)c(=O)[nH]c2=O)C(=O)Cn2cnc3c(=O)[nH]c(N)nc32)CC(=O)NCCN(CC(=O)NCCN(CC(=O)NCCN(CC(=O)NCCN(CC(=O)NCCN(CC(=O)NCCN(CC(=O)N[C@@H](CCCCN)C(N)=O)C(=O)Cn2cc(C)c(=O)[nH]c2=O)C(=O)Cn2ccc(N)nc2=O)C(=O)Cn2cnc3c(N)ncnc32)C(=O)Cn2ccc(N)nc2=O)C(=O)Cn2cnc3c(N)ncnc32)C(=O)Cn2ccc(N)nc2=O)c(=O)[nH]c1=O | 55.1 | 66.1 | 53 | Active | Active | 60.1 | 63.7 | 64.6
Cc1cn(CC(=O)N(CCNC(=O)CN(CCNC(=O)CN(CCNC(=O)CN(C(=O)Cn2cc(C)c(=O)[nH]c2=O)[C@H]2C[C@@H](CNC(=N)N)N(C(=O)CN(CCNC(=O)CN(CCN)C(=O)Cn3ccc(N)nc3=O)C(=O)Cn3cnc4c(N)ncnc43)C2)C(=O)Cn2cc(C)c(=O)[nH]c2=O)C(=O)Cn2cnc3c(=O)[nH]c(N)nc32)CC(=O)NCCN(CC(=O)NCCN(CC(=O)NCCN(CC(=O)NCCN(CC(=O)NCCN(CC(=O)NCCN(CC(=O)N[C@@H](CCCCN)C(N)=O)C(=O)Cn2cc(C)c(=O)[nH]c2=O)C(=O)Cn2ccc(N)nc2=O)C(=O)Cn2cnc3c(N)ncnc32)C(=O)Cn2ccc(N)nc2=O)C(=O)Cn2cnc3c(N)ncnc32)C(=O)Cn2ccc(N)nc2=O)c(=O)[nH]c1=O | 53.6 | 68.1 | 46.8 | Active | Active | 56.3 | 60.7 | 60.6
